# Screening data as filed in PubChem.
# TRPC4 block: inhibitors of mouse TRPC4 channel | actives 0.39% (n = 300,000) | B-score at 10 µM | AID 2247 | HEK293 TRPC4beta/mu-opioid, DAMGO-evoked Fluo4 calcium flux; active compounds read low;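 active = B-score over 3 SD under the library average, no early fluorescence shift, positive overall ratio signal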
#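 Assay system: HEK293 cells with stable TRPC4beta plus mu-opioid receptor expression; Probe or stimulus: DAMGO in two steps, submaximal then maximal; Dosing: single-point compound dosing; Measured by: Fluo4 calcium-dye fluorescence, kinetic read; Read-out basis: B score from integrated Fluo4 fluorescence ratio.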
# TRPC6 inhibitor: inhibitors of mouse TRPC6 channel | HEK293-TRPC6, membrane potential dye, ACh-evoked depolarization; active compounds read low | B-score at 10 µM | Q61143 | AID 2553 | actives 1.1% (n = 310,000);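 active = B-score under library mean minus 3 SD, initial fluorescence not abnormally high, positive integrated signal ratio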;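 also: B-score derived from integrated fluorescence ratio over the kinetic read; more negative B-score means stronger inhibition of depolarization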
# TRPC4 agonist: TRPC4 (mouse) channel activation; B-score at 10 µM; actives 0.49% (n = 310,000); AID 2237; HEK293 TRPC4beta/mu-opioid, Fluo4 calcium fluorescence; active compounds read high;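 active = B-score above 5 SD of library B-scores, and initial fluorescence ratio not above library mean plus 5 SD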;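 also: positive B-score marks a calcium rise read as TRPC4 activation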
#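 Technique: kinetic Fluo4 calcium fluorescence; Test system: TRPC4beta and mu-opioid receptor HEK293 stable cells; Measure: B-scored integrated calcium fluorescence ratio; Benchmarks: low control buffer alone, high control maximal DAMGO; Schedule: 45 min room-temperature Fluo4 loading, 110 s read.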
# TRPC4 potent: allosterically enhances the mouse TRPC4 cation channel; Q9QUQ5; HEK293 TRPC4beta/mu-opioid, DAMGO EC20, Fluo-4 Ca2+ flux; active compounds read high; B-score at 10 µM; actives 0.42% (n = 310,000); AID 2227;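 active = B-score of calcium response area above 5 SD of library B-scores, with initial fluorescence ratio within 5 SD of library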;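 also: B-score of integrated fluorescence ratio over time as area under calcium response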
# TRPC6 act: activates the mouse TRPC6 cation channel | Q61143 | HEK293-TRPC6 membrane potential dye fluorescence; active compounds read high | B-score at 10 µM | actives 0.13% (n = 310,000);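 active = B-score of the integrated fluorescence ratio above library mean plus 3 SD, and starting fluorescence ratio within library mean plus 5 SD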;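 also: higher score means more depolarization so channel activation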
# HEK293 MPD ctr: checks TRPC6 modulator effects in parental HEK293 cells; actives 51% (n = 2,400); membrane potential dye fluorescence; shares compounds with TRPC6 inhibitor; membrane potential signal change, % at 10 µM;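 active = membrane potential signal moves up or down beyond 5 SD from buffer-only wells, on both duplicate plates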
# HEK293 MPD ctr 2: parental HEK293 nonspecific activity of TRPC6 modulators, second screen | AID 488926 | membrane potential dye fluorescence; after compound, maximal acetylcholine stimulation | inhibition, % at 10 µM | shares compounds with TRPC6 inhibitor | actives 14% (n = 2,400);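 active = membrane potential signal drops by more than 5 SD from the mean control signal, in both duplicate plates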;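 also: plate controls were acetylcholine ECmax control wells for no effect and buffer only wells for full effect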
# TRPC4/MOR mod: selectivity of TRPC6 modulators against mouse TRPC4; shares compounds with TRPC6 inhibitor; HEK293 TRPC4/mu-opioid, membrane potential fluorescence; percent change from control (negative = decrease, positive = increase), % at 10 µM; actives 69% (n = 2,400);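 active = membrane potential signal moved up or down beyond 5 SD of buffer control wells, in both duplicate plates, actives on both sides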;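 also: plate controls were assay buffer wells for no effect and DAMGO maximal-effect wells for full effect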
# TRPC4/MOR inh 2: mouse TRPC4 off-target activity of TRPC6 modulators, second screen | shares compounds with TRPC6 inhibitor | AID 488928 | inhibition, % at 10 µM | HEK293 TRPC4/mu-opioid, membrane potential dye fluorescence; stimulated with maximal-effect DAMGO | actives 55% (n = 2,400);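 active = drop in membrane potential signal beyond 5 SD of the control wells in both duplicate plates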;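 also: TRPC4 counter screen for TRPC6 hits run under conditions tuned for TRPC6 not TRPC4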
# TRPC6 inh conf: mouse TRPC6 inhibitor confirmation; shares compounds with TRPC6 inhibitor; HEK293-TRPC6, membrane potential dye, ACh-evoked depolarization; inhibition, % at 10 µM; actives 43% (n = 3,300);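 active = fluorescence ratio falls more than 5 SD below the full-stimulation control mean, in both duplicate runs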;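 also: integrated fluorescence ratio of peak minus minimum over baseline after agonist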
# TRPC6 act confirm: mouse TRPC6 activator confirmation. shares compounds with TRPC6 inhibitor. actives 11% (n = 2,800). activation, % at 10 µM. AID 488961. HEK293-TRPC6 membrane potential dye fluorescence, FDSS;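 active = ratio signal rise beyond 5 SD above unstimulated control wells' mean, seen in both duplicate runs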;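 also: plate controls were buffer EC0 wells for no effect and acetylcholine ECmax response for full effect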
# Active calls of the source: *; i = inactive; x = no result given; + = active, no number. An excerpt weighted towards active compounds, which were near 2.3% of everything screened.
SMILES,TRPC4 block,TRPC6 inhibitor,TRPC4 agonist,TRPC4 potent,TRPC6 act,HEK293 MPD ctr,HEK293 MPD ctr 2,TRPC4/MOR mod,TRPC4/MOR inh 2,TRPC6 inh conf,TRPC6 act confirm
COC(=O)c1ccc(CN2CCC(Oc3cccc(C(=O)N4CCCC4)c3)CC2)cc1,i,i,i,i,i,x,x,x,x,x,x
CCOC(=O)C1Cc2ccccc2CN1 (stereo unspecified),i,i,i,i,i,x,x,x,x,x,x
CCCCNC(=O)[C@H]1C[C@H]1[C@@H](O)[C@H](CO)NC(=O)[C@H](Cc1ccccc1)NC(=O)OC(C)(C)C,i,i,i,i,i,x,x,x,x,x,x
CC(=O)c1ccc2cccc3c2c1N=CN3C,i,-8.92*,i,i,i,-146.5%*,68.0%*,-65.5%*,50.0%*,50.5%*,i
Cc1ccc(N=Cc2c(O)n(C)c(=O)n(C)c2=O)nc1,i,-5.62*,i,i,i,i,i,-15.0%*,i,i,i
CCC(=O)Nc1cccc(-c2cnc3ccccc3n2)c1,i,-5.62*,i,i,i,i,i,i,i,i,i
CCOC(=O)C1CCCN(C(=O)c2ccc(C)c([N+](=O)[O-])c2)C1 (stereo unspecified),i,-5.78*,i,i,i,i,64.0%*,i,i,54.5%*,i
O=C(CSc1nc(=O)n(CCCN2CCOCC2)c2c1CCCC2)Nc1ccc(Cl)cc1,i,i,i,i,i,x,x,x,x,x,x
COc1ccc(COC(=O)c2ccc(C)c(S(=O)(=O)N3CCOCC3)c2)cc1F,i,i,i,i,i,x,x,x,x,x,x
CN1CCN(C(c2ccc(F)cc2)c2nnnn2Cc2cccs2)CC1 (stereo unspecified),i,i,i,i,i,x,x,x,x,x,x
Cc1cc(N2CCN(C)CC2)n2nc(-c3ccc(Cl)cc3)nc2n1,i,-6.94*,i,i,i,-310.0%*,96.5%*,-28.0%*,53.0%*,65.5%*,i
Cc1ccc(OCCCNC2CCCC2)cc1,i,i,i,i,i,x,x,x,x,x,x
N=c1c(C(=O)NC2CCCCC2)cc2c(=O)n3ccccc3nc2n1Cc1cccnc1,i,-5.49*,i,i,i,-84.5%*,i,-23.5%*,30.5%*,36.5%*,i
Cc1nc2nc(-c3ccc(Cl)cc3)nn2c(C)c1Cl,i,i,i,i,i,x,x,x,x,x,x
Cc1noc(NS(=O)(=O)c2ccc(NC(=O)c3nn(-c4ccccc4)ccc3=O)cc2)c1C,i,i,i,i,i,x,x,x,x,x,x
CC1=NN(c2ccc(C(=O)OC(C)C)cc2)C(=O)/C1=C\C=C\c1ccco1,i,-6.26*,i,i,i,i,i,i,45.0%*,i,i
